Inconclusive results are not listed. Active and inactive are the calls of the source.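 The calls were made as follows: active = compounds lowering viability signal with fitted half-maximal potency within ten times the top dose, in every repeat run; inconclusive = repeat runs disagree, or weak flat or poorly fitted curves; inactive = every run inactive, including flat or rising signals.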

Tested on in one experiment: not listed separately
Briefly: breast CSC-like cell growth inhibition – CellTiter-Glo luminescence, powder samples, set 4, dose response (AID 504449). The following applies: HMLE_shECad breast CSC viability, CellTiter-Glo, 72 h; at 30 µM (top of the series). The method, boiled down: (§1)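 assay system = HMLE_shECad cells, E-cadherin knockdown, EMT-induced breast cancer stem cell model | medium = serum-free CSC medium | compound = 100 nL pinned compound | times = ≥4 h cell settling at 37 °C, ~70-74 h compound exposure | technique = CellTiter-Glo luminescence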
Background: ATP-based viability assays read luminescence as a measure of living cells.
Consider `O=S(=O)(/C=C/c1ccccc1)NC1=NCCS1`, for which the activity change, negative = inhibition was 14.4% (inactive). As to `C/C(=C\c1ccccc1)C(=O)NC1=NCCS1`, the activity change, negative = inhibition was 8.28% (inactive). For the molecule `O=C(COc1ccc(Cl)cc1Cl)N/N=C/c1ccn[nH]1`, the activity change, negative = inhibition is 1.84% (inactive). The same measure, in the same setting: the value for `O=C(NC1=NCCS1)/C(F)=C/c1ccccc1` was 10.8% (inactive); that for `O=C(c1ccc(COc2ccccc2)o1)N1CCOCC1` was 2% (inactive); that for `COc1ccccc1OCC(=O)N/N=C/c1ccc[nH]1` was 9.18% (inactive). As for `O=C(Nc1nccs1)c1ccc(COc2ccccc2)o1`, the activity change, negative = inhibition was 6.69% (inactive). For `COc1cccc(/C=C/C(=O)NC2=NCCS2)c1`, the activity change, negative = inhibition is -21% (inactive). For `Cc1csc(NC(=O)c2ccc(CO)o2)n1`, the activity change, negative = inhibition was -1.83% (inactive). Still for that read-out and setting: the value for `O=C(COc1c(Cl)cc(Cl)cc1Cl)N/N=C/c1ccn[nH]1` was 6.67% (inactive).

For `O=C(N/N=C/c1ccn[nH]1)c1cc2ccccc2o1`, the activity change, negative = inhibition was 26.2% (inactive). The same measure, in the same setting: the value for `Cc1ccc2cc(C(=O)NC3=NCCS3)n(C)c2c1` was -17.3% (inactive); that for `CC(C)c1ccc(/C=C/C(=O)NCc2ccccc2)cc1` was -6.44% (inactive); that for `Cn1ccnc1NC(=O)c1ccc(COc2ccccc2)o1` was -15.5% (inactive).

On to `CC(C)c1ccc(/C=C/C(=O)N2CCOCC2)cc1`, for which the activity change, negative = inhibition was 17.8% (inactive). Same read-out and setting: the value for `O=C(Nc1ccccn1)c1ccc(COc2ccccc2)o1` was -28.5% (inactive); that for `O=C(/C=C/c1ccc(C(F)(F)F)cc1)NC1=NCCS1` was -1.72% (inactive); that for `Cc1cc(C)c(/C=N/NC(=O)COc2c(Cl)cc(Cl)cc2Cl)[nH]1` was -14.5% (inactive). Still for that read-out and setting: in the case of `C(=C\c1ccccc1)/CNC1=NCCS1` it was 10.6% (inactive).

A further experiment relates to HMLE_shECad breast CSC viability, CellTiter-Glo, 72 h. Described as above.
Conditions: not given
The method, boiled down: as §1
In the case of `Cc1ccc(C)c(OCC(=O)N/N=C/c2ccc[nH]2)c1`, the AC50 is 9.05 µM. The same measure, in the same setting: the value for `Cc1csc(NC(=O)c2ccc(COc3cccc(C(F)(F)F)c3)o2)n1` was 1.57 µM. Still for that read-out and setting: the value for `Cc1csc(NC(=O)c2ccc(COc3ccc(Cl)cc3)o2)n1` was 2.82 µM.

With `Cc1csc(NC(=O)c2ccc(COc3ccc(OC(F)(F)F)cc3)o2)n1`, the AC50 was 3.16 µM. Same read-out and setting: the value for `Cc1ccc(/C=C/C(=O)NC2=NCCS2)cc1` was 16 µM; that for `CC(C)c1ccc(/C=C/C(=O)Nc2nccn2C)cc1` was 4.65 µM. Still for that read-out and setting: in the case of `Cc1cccc(OCC(=O)N/N=C/c2ccc[nH]2)c1C` it was 24.6 µM. Regarding `CC(C)c1ccc(/C=C/C(=O)Nc2ccccn2)cc1`, the AC50 is 25.5 µM. For `O=C(COc1ccc(Cl)cc1Br)N/N=C/c1ccc[nH]1`, the AC50 is 3.16 µM. The same measure, in the same setting: in the case of `Cc1csc(NC(=O)c2ccc(COc3cccc(Cl)c3)o2)n1` it was 0.572 µM; in that of `O=C(/C=C/c1cccc(Cl)c1)NC1=NCCS1`, 15 µM; in that of `Cc1csc(NC(=O)c2ccc(COc3ccc(C#N)cc3)o2)n1`, 11.5 µM. Still for that read-out and setting: the value for `CC(C)c1ccc(/C=C/C(=O)N(C)Cc2ccccc2)cc1` was 19.2 µM; that for `O=C(COc1ccc(Br)cc1)N/N=C/c1ccc[nH]1` was 15.3 µM. In the case of `CC[C@@H](C(=O)O)C1CC[C@H](C)C([C@@H](C)[C@H](O)[C@H](C)C(=O)[C@H](CC)C2O[C@]3(C=C[C@@H](O)[C@]4(CC[C@@](C)(C5CC[C@](O)(CC)[C@H](C)O5)O4)O3)[C@H](C)C[C@@H]2C)O1` (stereo not given in full), the AC50 is 0.01 µM. For the molecule `O=C(COc1ccc2ccccc2c1Br)N/N=C/c1ccc[nH]1`, the AC50 was 1.11 µM. The same measure, in the same setting: the value for `Cc1csc(NC(=O)c2ccc(COc3cccc(C#N)c3)o2)n1` was 2.07 µM; that for `Cc1csc(NC(=O)c2ccc(COc3ccccc3C(F)(F)F)o2)n1` was 0.065 µM. Regarding `Cc1csc(NC(=O)c2ccc(COc3ccc(C(F)(F)F)cc3)o2)n1`, the AC50 was 2.01 µM. For `Cc1csc(NC(=O)c2ccc(COc3ccccc3F)o2)n1`, the AC50 is 0.019 µM. Consider `COc1ccc(OCc2ccc(C(=O)Nc3nc(C)cs3)o2)cc1`, for which the concentration at half-maximal activity (AC50) is 29.4 µM. Same read-out and setting: the value for `Cc1csc(NC(=O)c2ccc(COc3cccc(F)c3)o2)n1` was 10.1 µM; that for `CC(C)c1ccc(/C=C/C(=O)Nc2nncs2)cc1` was 13.6 µM. For `Cc1csc(NC(=O)c2ccc(COc3ccc(F)cc3)o2)n1`, the half-maximal activity concentration (AC50) is 5.65 µM. With `O=C(N/N=C/c1ccc[nH]1)C1COc2cc3ccccc3cc2O1` (stereo not given), the half-maximal activity concentration (AC50) is 4.2 µM. As for `CC(C)(C)c1ccc(C2CC2C(=O)N/N=C/c2ccc[nH]2)cc1` (stereo not given), the AC50 is 0.787 µM. The same measure, in the same setting: in the case of `O=C(CSc1cc(Cl)ccc1Cl)N/N=C/c1ccc[nH]1` it was 2.27 µM; in that of `O=C(Nc1nc2cccc(Cl)c2s1)c1ccc(COc2ccccc2)o1`, 4.49 µM. For the molecule `Cc1csc(NC(=O)c2ccc(COc3cccc(OC(F)(F)F)c3)o2)n1`, the AC50 was 0.439 µM. On the same count and under the same terms, the value for `COc1ccccc1OCc1ccc(C(=O)Nc2nc(C)cs2)o1` was 1.63 µM; that for `CC(C)c1ccc(/C=C/C(=O)Nc2nccs2)cc1` was 3.54 µM. As to `Cc1csc(NC(=O)c2ccc(COc3ccccc3Cl)o2)n1`, the AC50 is 0.045 µM.

Turning to `Cc1csc(NC(=O)c2ccc(COc3ccccc3C#N)o2)n1`, the AC50 is 0.917 µM.

In the case of `Cc1csc(NC(=O)c2ccc(COc3ccccc3OC(F)(F)F)o2)n1`, the concentration at half-maximal activity (AC50) was 0.24 µM. For `COc1cccc(OCc2ccc(C(=O)Nc3nc(C)cs3)o2)c1`, the half-maximal activity concentration (AC50) is 0.081 µM. With `O=C(N/N=C/c1ccc[nH]1)C1CC1c1ccccc1` (stereo not given), the half-maximal activity concentration (AC50) was 12.9 µM.

For orientation: AC50 means the midpoint of the concentration-response curve, whichever way the signal moves.

These data come from PubChem BioAssay AID504449 (Broad Institute, 2011).
